CSN deneddyl inh: CSN deneddylation inhibition; 360,000 compounds, 0.38% hits; Q92905; inhibition, % at 12.5 µM; AID 651999; Purified CSN, SCF-Nedd8-OG deneddylation, fluorescence polarization;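 active = pattern-corrected inhibition above about 35%, with an unprinted fluorescence ratio check between 0.5 and 1.5, limit read from the data, passing the limit was not always enough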;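 note: 0% = enzyme with substrate and 100% = substrate without enzyme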
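Material: human Csn5 produced in HEK293T cells; Input: enzyme 0.24 nM; Reagent: SCFSkp2-Nedd8OG substrate at 10 nM final; Dosing: 12.5 µM compound; Incubation: 90 min reaction at room temperature; Detection: fluorescence polarization of the substrate; Evaluation: % inhibition of substrate cleavage by Csn5; Control set: substrate-only high control, full reaction low control.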
ASAP1 inh: blocks human ASAP1-stimulated Arf1 GTP hydrolysis. GDP FP detection. inhibition, % at 16.5 µM. 360,000 compounds, 0.19% hits. AID 624377; in the data active = inhibition above about 25%;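 note: 0% = vehicle with enzyme and substrate and 100% = no enzyme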
HNF4A DNA FP: change in binding of human HNF4 alpha to DNA; P41235; HNF4a-FITC DNA binding, fluorescence polarization, 1 h; activity change, % at 10 µM; 360,000 compounds, 0.3% hits; AID 1224865; in the data active = activity change above about 30%, passing the limit was not always enough
Target sequence (P41235 whole entry, looked up): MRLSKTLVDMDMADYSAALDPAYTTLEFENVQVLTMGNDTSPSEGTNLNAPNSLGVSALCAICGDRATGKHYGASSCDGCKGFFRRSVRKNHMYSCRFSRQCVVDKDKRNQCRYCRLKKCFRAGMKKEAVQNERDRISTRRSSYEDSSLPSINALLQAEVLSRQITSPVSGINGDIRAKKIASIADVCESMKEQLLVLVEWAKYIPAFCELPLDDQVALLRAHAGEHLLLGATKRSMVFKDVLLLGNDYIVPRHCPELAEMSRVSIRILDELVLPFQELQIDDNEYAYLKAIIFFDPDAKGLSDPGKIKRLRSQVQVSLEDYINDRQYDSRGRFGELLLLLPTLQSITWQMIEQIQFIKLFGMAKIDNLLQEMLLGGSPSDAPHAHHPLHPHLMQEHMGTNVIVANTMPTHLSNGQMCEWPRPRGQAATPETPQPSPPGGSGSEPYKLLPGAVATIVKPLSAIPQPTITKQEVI
ARFGAP1 inhibitor: inhibitors of rat ARFGAP1 | Q62848 | inhibition, % at 16.5 µM | Arfgap1-stimulated ARF1 GTP hydrolysis, GDP FP detection | 360,000 compounds, 0.26% hits;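 active = inhibition above a per-plate limit, mean inhibition of low control wells plus 3 SD, cut at about 25% in these data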;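 note: 0% = DMSO wells with enzyme and 100% = wells lacking Arfgap1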
Target sequence (Q62848 1-136 limits assumed): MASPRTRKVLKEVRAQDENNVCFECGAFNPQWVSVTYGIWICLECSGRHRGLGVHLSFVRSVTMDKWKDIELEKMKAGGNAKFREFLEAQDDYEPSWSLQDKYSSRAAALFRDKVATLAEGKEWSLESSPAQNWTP
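Material – truncated rat Arfgap1 GAP domain · Buffer or medium – HEPES-based buffer, pH 7.5 · Reagent – human ARF1(Δ1-17)-GTP substrate · Dosing – 16.5 µM single point, 1.26% DMSO · Schedule – GTP hydrolysis reaction 2 h at 25 °C · Technique – GDP detection by fluorescence polarization · Benchmarks – No-Arfgap1 wells (100%) versus DMSO full-reaction wells (0%) · Repeats – single replicate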
ARFGAP1 confirm: rat ARFGAP1 inhibition, confirmed; ARFGAP1-stimulated ARF1 GTP hydrolysis, GDP tracer FP; AID 651608; inhibition, % at 16.5 µM; 890 compounds, 30% hits; shares compounds with ARFGAP1 inhibitor;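 active = average inhibition over triplicates above the hit cutoff set in the earlier primary screen, cut at about 25% in these data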;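 note: 0% = Arfgap1 plus ARF1-GTP with DMSO and 100% = wells lacking Arfgap1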
Starred values were filed as active, the others as inactive; / = no result shown. The list is not random: actives were taken first. Their share in the collection is about 0.95%.

SMILES	CSN deneddyl inh	ASAP1 inh	HNF4A DNA FP	ARFGAP1 inhibitor	ARFGAP1 confirm
COc1ccc(-n2c(C)c(C)c3c(NCCN(C)C)ncnc32)cc1	5.9	-6.4	1.3	4.8	/
O=C(COC(=O)c1c2c(nc3ccccc13)/C(=C\c1cccs1)CCC2)Nc1ccccc1	10.2	8.9	4.1	12.2	/
COCC(C)n1c(C)cc(C(=O)CN2c3cccc4cccc(c34)S2(=O)=O)c1C (stereo not drawn)	-2.5	8.7	-0.7	29.2*	25.7*
CCOc1ccc(N2C(=O)CC(Sc3nc(C)cc(C)n3)C2=O)cc1 (stereo not drawn)	2.6	5.7	-0.7	14.4	/
COc1ccc(-n2c(SCC(N)=O)nc3sc4c(c3c2=O)CCN(C)C4)cc1	10.4	22.5	11.3	37.3*	37.1*
CC(C)(C)CCN1CCC(CN2CCNC(=O)C2=O)CC1	-7.8	-3.5	1.3	-4.1	/
COC(=O)c1cc2c(c3c4cc(F)ccc4n(S(=O)(=O)c4ccc(C)cc4)c13)C(=O)N(c1ccc(OC)cc1)C2	/	3.9	/	10.7	/
COc1ccc(-n2c(SCCNCCO)nc3sc4c(c3c2=O)CCCC4)cc1	-1.1	9.2	4.6	32.0*	22.2
O=C(CCc1c[nH]c2ccccc12)Nc1ccc(Nc2ccccc2)cc1	/	6.8	/	26.8*	21.9
Cc1cccc(N2C(=O)C(Oc3ccc(Cl)cc3Cl)C2C(=O)O)c1C (stereo not drawn)	-13.8	3.2	1.6	25.0*	-6.6
Cc1cc(NC(=O)Cc2cn(C)c3ccccc23)ccc1Nc1cccnc1	/	1.2	/	8.6	/
CC(=O)Nc1ccc(S(=O)(=O)N2CCN(c3cc(C)nc4ccccc34)CC2)cc1	3.3	6.4	-0.2	1.6	/
COC(=O)C1=C(C)N(Cc2ccccc2C(F)(F)F)C(=NCc2ccccc2)NC1c1cccc(C(F)(F)F)c1 (stereo not drawn)	/	13.1	/	1.5	/
C(=N\n1cnc2ccccc21)/c1cccnc1	-2.5	-6.5	3.1	24.9*	7.7
O=C(C(=O)N1CCC(CNS(=O)(=O)Cc2ccccc2)CC1)c1cccs1	/	-4.6	/	-2.7	/
CCn1nc(NC(=O)c2cccnc2)c2cc3ccccc3nc21	-7.1	8.6	0.3	26.7*	7.9
Nn1cnnc1N/N=C\c1ccc(-c2ccccc2[N+](=O)[O-])o1	4.4	-5.8	-0.6	27.5*	4.4
O=[N+]([O-])c1cc(C(F)(F)F)cc([N+](=O)[O-])c1Sc1n[nH]c(C(F)(F)F)n1	-4.6	12.8	4.7	29.3*	-11.0
O=C(Nc1nc(-c2cccc3ccccc23)cs1)c1ccc2c(c1)S(=O)(=O)c1ccccc1C2=O	3.8	-7.9	1.6	34.0*	0.4
CC(C)Cc1ccc(C(C)NC(=O)Cc2ccc(S(=O)(=O)N3CCOCC3)s2)cc1 (stereo not drawn)	-3.8	1.1	1.7	25.1*	4.5
O=C(c1cccn2c(=O)c3ccccc3nc12)N1CCN(Cc2ccc3c(c2)OCO3)CC1	-0.7	14.6	9.9	9.1	/
Cc1cc(O)cc(=O)n1-c1cc(C(F)(F)F)cc(C(F)(F)F)c1	/	-8.7	/	0.8	/
CCOC(=O)CNC(=O)c1c(C)nn(C)c1Cl	-11.2	6.2	-6.9	24.6*	3.2
CCOc1cc(/C=C/C(=O)Nc2ccc(C(=O)NCCN(CC)CC)cc2)ccc1OCC(C)C	4.1	22.0	1.1	27.6*	25.6*
CCCCN(C(=O)/C=C/c1ccco1)c1c(N)n(Cc2ccccc2)c(=O)[nH]c1=O	-8.3	1.6	-3.6	4.1	/
SMILES	CSN deneddyl inh	ASAP1 inh	HNF4A DNA FP	ARFGAP1 inhibitor	ARFGAP1 confirm
O=C(N/N=C/c1ccccc1)c1[nH]ncc1Br	-5.1	4.3	3.8	27.8*	3.5
COc1ccc(N/C=C\C(=O)c2ccc3c(c2)OCO3)cc1	-1.3	-11.8	10.4	-0.7	/
Cc1sc2ncnc(SCC(=O)Nc3cccc(S(N)(=O)=O)c3)c2c1C	0.1	-1.3	3.1	27.4*	1.7
CCOC(=O)C1=C(COC(=O)CNS(=O)(=O)c2c(F)cc(F)cc2Br)NC(=O)NC1C (stereo not drawn)	-6.1	-6.4	-2.2	-6.0	/
O=C(Cn1cnc2c(nnn2-c2cccc(F)c2)c1=O)Nc1ccc2c(c1)OCCO2	3.6	0.7	3.6	1.8	/
COc1ccc(C(=O)/C=C/c2ccc(O)cc2)c(O)c1C/C=C(\C)CCC=C(C)C	6.6	17.6	3.8	24.9*	14.4
O=C(NCc1ccccc1)[C@@H]1CCCN1C(=O)[C@H]1CCCN1C(=O)c1ccc(Cl)cc1	/	-9.5	/	-2.6	/
COc1ccc(-n2c(SCC(=O)O)nc3sc4c(c3c2=O)CCCC4)cc1	-1.7	20.5	0.4	35.2*	51.6*
Cc1ccc(N2C(=O)CC(Sc3nc(C)cc(C)n3)C2=O)cc1 (stereo not drawn)	5.5	-12.5	2.5	24.9*	1.0
Cc1cc(=O)n(-c2ccc(C(=O)O)cc2)[nH]1	3.3	4.9	-0.6	27.9*	-1.4
CN(C)S(=O)(=O)c1ccc(C(=O)N(c2ccccn2)c2ccccn2)cc1	-2.9	-13.3	3.0	30.6*	-0.8
Cc1ccc2c(c1)CCCO[C@]21O[C@H](CCO)C[C@H](O)[C@H]1O	-4.8	-2.5	-1.6	-7.9	/
CCCCCCCCN1C(=O)[C@H](CC(=O)NCc2ccccc2)C[C@@]2(C(=O)OCC)CCC=C12	-2.7	7.0	-5.6	28.4*	4.1
CCOc1cc(/C=N/n2c(C)nnc2C)ccc1O	-2.0	5.4	0.6	28.4*	6.8
CC(=O)Nc1ccc(N2C(=O)CSC2c2ccc(F)cc2)cc1 (stereo not drawn)	3.4	5.2	-0.9	5.4	/
CC(=O)OCC(=O)Nc1cc(S(=O)(=O)N2CCCCCC2)ccc1Cl	-3.5	-1.8	-1.6	25.2*	-0.4
Cn1c(=O)oc2cc(S(=O)(=O)N3CCc4ccccc43)ccc21	0.0	0.9	-0.6	4.9	/
CC(C(=O)N(C)C1CCS(=O)(=O)C1)N1C(=O)/C(=C/c2ccco2)SC1=S (stereo not drawn)	8.2	1.4	7.8	-14.0	/
O=C(O)c1ccc(N=C2c3ccccc3-c3ccccc32)cc1	-4.5	-15.9	0.7	5.0	/
CC(=NO)c1ccc2c(c1)Cc1cc([N+](=O)[O-])ccc1-2	3.7	0.7	-0.6	-17.9	/
COc1ccccc1NC(=O)Cc1csc(NC(=S)Nc2ccc(C)cc2)n1	-0.8	11.8	-1.6	27.5*	9.0
O=C(O)C1=C[C@@H](O)[C@@H](O)[C@H](O)C1	-0.6	2.4	1.1	35.9*	-2.0
O=C(Cn1c2ccc(F)cc2c2nc3n(c(=O)c21)CCS3)Nc1ccccc1C(F)(F)F	-2.8	22.2	3.0	30.2*	41.8*
O=C(O)CC/C(=N\NC(=O)c1ccccc1)c1cccs1	7.6	0.8	0.6	-7.6	/
